Consider two compounds from ChEMBL document CHEMBL3627667, “Novel halogenated 3-deazapurine, 7-deazapurine and alkylated 9-deazapurine derivatives of L-ascorbic or imino-L-ascorbic acid: Synthesis, antitumour and antiviral activity evaluations” (Eur J Med Chem, 2015).

Series [1] in a line: Cytotoxicity against African green monkey Vero cells assessed as alteration in cell morphology by microscopy. The class given is cell-based. The settings on record: chlorocebus sabaeus. In a few lines:
(§1)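 MCC is the compound concentration causing a microscopically visible alteration of cell morphology in the cultures used for the antiviral assays.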

The next series has as its system Human respirovirus 3. In words: Antiviral activity against Parainfluenza virus 3 expressed in African green monkey Vero cells assessed as reduction in cytopathogenicity. It counts as functional, organism-based. The settings on record: Human respirovirus 3, Vero. Summed up:
(§2)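 Confluent Vero monolayers were inoculated with 100 CCID50 of virus in the presence of 5-fold serial compound dilutions. Cytopathicity was scored once it was complete in untreated infected controls. EC50 is the concentration giving 50% reduction of virus-induced cytopathogenicity.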
On the technique in general: Protection from cytopathic effect is a common read-out in antiviral testing.

For series [2], the system named is Human betaherpesvirus 5. The series can be described thus: Antiviral activity against Human cytomegalovirus AD169 expressed in HEL cells assessed as reduction in plaque formation incubated for 7 days by Giemsa stain based microscopy. The class given is functional, organism-based. The note with it: Human betaherpesvirus 5, AD169, HEL, 168 h. In a few lines:
(§3)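 Confluent HEL fibroblasts were infected at 100 PFU per well. After 2 h, residual virus was removed and compound-containing medium added, in duplicate. After 7 days at 37 °C, cells were ethanol-fixed, Giemsa-stained and examined microscopically. EC50 was read from graphic plots of % cytopathogenicity versus concentration.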

The test system of series [3] is HeLa. In words: Antiproliferative activity against human HeLa cells incubated for 72 hrs by MTT assay. The class given is functional, cell-based. The settings on record: Homo sapiens, HeLa, 72 h. In a few lines: (§4)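 Cells seeded at 5000 per well on day 0. Test agents added in five 10-fold dilutions (0.01–100 μM) for a further 72 h, with DMSO ≤0.1% as solvent control. Growth was read by MTT and absorbance converted to percentage growth against untreated cells on the same plate. IC50 came from linear regression on dose–response curves. Quadruplicate points, three independent experiments.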

The next series concerns HEL. In words: Cytotoxicity against human HEL cells assessed as cell growth reduction incubated for 3 days. The settings on record: 72 h. It counts as cell-based. Summed up:
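HEL cells were seeded at 5 × 10^3 per well and allowed to proliferate for 24 h before compound-containing medium was added. After 3 days at 37 °C, cells were counted with a Coulter counter. CC50 (50% reduction of proliferation versus untreated controls) was estimated from graphic plots.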

The test system of another series is SW-620. In words: Antiproliferative activity against human SW620 cells incubated for 72 hrs by MTT assay. It counts as functional, cell-based. The settings on record: Homo sapiens, SW-620, 72 h. Summed up: as §4
For a further series, the system named is Punta Toro virus. The series can be described thus: Antiviral activity against Punta Toro virus expressed in African green monkey Vero cells assessed as reduction in cytopathogenicity. It counts as functional, organism-based. In a few lines:
as §2

Series [4] has as its system Human betaherpesvirus 5. In words: Antiviral activity against Human cytomegalovirus Davis expressed in HEL cells assessed as reduction in plaque formation incubated for 7 days by Giemsa stain based microscopy. It counts as functional, organism-based. The settings on record: Human betaherpesvirus 5, Davis, 168 h. Summed up:
as §3

For the next series, the system named is Sindbis virus. The series can be described thus: Antiviral activity against Sindbis virus expressed in African green monkey Vero cells assessed as reduction in cytopathogenicity. The class given is functional, organism-based. Summed up: as §2
Series [5] in a line: Antiproliferative activity against human MIAPaCa2 cells incubated for 72 hrs by MTT assay. The class given is functional, cell-based, MIA PaCa-2. The settings on record: Homo sapiens, MIA PaCa-2, 72 h. In a few lines: as §4
Series [6] concerns HeLa. In words: Cytotoxicity against human HeLa cells assessed as cell growth reduction incubated for 3 days. The class given is cell-based. The settings on record: 72 h.
Series [7] can be described thus: Cytotoxicity against human HEL cells assessed as alteration in cell morphology incubated for 3 days by microscopy. The class given is cell-based. In a few lines:
as §1

The subject of a further series is Coxsackievirus B4. In words: Antiviral activity against Coxsackievirus B4 expressed in African green monkey Vero cells assessed as reduction in cytopathogenicity. The class given is functional, organism-based. The note with it: Enterovirus B. In a few lines: as §2
A further series has as its system HepG2. In words: Antiproliferative activity against human HepG2 cells incubated for 72 hrs by MTT assay. It counts as functional, cell-based. The note with it: Homo sapiens, HepG2, 72 h. In a few lines:
as §4

Series [8] in a line: Cytotoxicity against CRFK cells assessed as cell growth reduction incubated for 3 days. It counts as cell-based, Felis catus. The settings on record: cat, 72 h.
Series [9] concerns Mammalian orthoreovirus 1. The series can be described thus: Antiviral activity against Reovirus 1 expressed in African green monkey Vero cells assessed as reduction in cytopathogenicity. The class given is functional, cell-based. The settings on record: Mammalian orthoreovirus 1, Vero. In a few lines:
as §2

Series [10] in a line: Antiproliferative activity against human CEM/0 cells incubated for 72 hrs by MTT assay. The class given is functional, cell-based, CCRF-CEM. The note with it: Homo sapiens, CCRF-CEM, 72 h. In a few lines: as §4
In general terms: Tetrazolium assays rely on reduction of a dye to a coloured formazan, in cell work by metabolically active cells.

A further series has as its system CFPAC-1. The series can be described thus: Antiproliferative activity against human CFPAC-1 cells incubated for 72 hrs by MTT assay. It counts as functional, cell-based. The note with it: CFPAC-1, 72 h. In a few lines: as §4
The nature of series [11]: Antiproliferative activity against mouse L1210/0 cells incubated for 72 hrs by MTT assay. The class given is functional, cell-based. The settings on record: Mus musculus, L1210/0, 72 h. Summed up: as §4

SMILES strings stand for the structures. Bounds are passed on as bounds.

Consider `O=C1O/C(=C\Cn2cnc3c(Cl)c(F)nc(F)c32)C(OCc2ccccc2)=C1OCc1ccccc1` (mixture of isomers), for which the MCC in [1] came out at 20 µM. The EC50 in the series on Human respirovirus 3 is above 20 µM; in the series on Human betaherpesvirus 5 [2], 8.94 µM; with Punta Toro virus, 12 µM; in the series with Human betaherpesvirus 5 [4], 8.94 µM; in the series on Sindbis virus it was above 20 µM; in the series with Coxsackievirus B4 it was above 20 µM. Besides, in series [9], the half-maximal effective concentration (EC50) was above 20 µM. For the same compound, the 50% inhibitory concentration (IC50) in the series with HeLa [3] was above 100 µM; in the series with SW-620, 50 µM; in series [5], above 100 µM; in the series on HepG2, above 100 µM. For the same compound, in the series with HEL, the cytotoxic concentration (CC50) was above 100 µM. The Activity result (in the series with HeLa [6]; in [8]) was “Non-toxic” throughout. Further, the MCC at 72 h in [7] was at least 100 µM.

On to `O=C1O/C(=C\Cn2cnc3ncc(Br)c-3c2)C(OCc2ccccc2)=C1OCc1ccccc1` (mixture of isomers), for which the IC50 in series [10] was 12 µM; in the series with CFPAC-1, above 100 µM; in the series with HeLa [3], 17 µM; with SW-620, above 100 µM; in series [11] it was 15 µM; in series [5] it was above 100 µM. This compound had an IC50 in the series with HepG2 above 100 µM.

The term EC50 denotes the concentration needed to bring the measured effect to its halfway point. In general, IC50 refers to the concentration needed to halve the response being measured. As a reminder, the CC50 is the concentration at which the toxic effect on the cells reaches its halfway point.
